In one assay the test system is HCT116. Put plainly: Cell proliferation assay. It is filed as cell-based. The note with it: read-out: IC50 HCT116; colorectal carcinoma; mean ± SD (n ≥ 2). Summed up: (§1)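 Mycoplasma-negative, STR-authenticated cells were seeded at 4000−6000/well and kept overnight at 37 °C, 5% CO2. Graded test compound concentrations or solvent control were added to triplicate wells. Adherent lines were read by SRB (OD 510 nm) and suspension lines by MTT (OD 570 nm). IC50 was obtained by nonlinear regression. Results are means ± SD (n ≥ 2).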

The next assay relates to SUDHL-4. The experiment in a line: Cell proliferation assay. It is filed as cell-based. The note with it: read-out: IC50 SUDHL-4; diffuse large B cell lymphoma; mean ± SD (n ≥ 2). Summed up:
as §1

A further assay deals with HPAF-II. Put plainly: Cell proliferation assay. It is filed as cell-based. The note with it: read-out: IC50 HPAF-II; pancreatic carcinoma; mean ± SD (n ≥ 2). The essentials:
as §1

For another assay, the system named is MDR1. Put plainly: Western blot of MDR1 in K562/ADR. To be noted: 48 h, concentration-dependent. It is filed as cell-based. Summed up:
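K562 and K562/ADR cells were seeded in 12-well plates overnight and treated with a concentration gradient of test compound for 48 h. Lysates in SDS sample buffer (equal protein) were separated by SDS-PAGE and transferred to PVDF. MDR1 was probed with primary and HRP-conjugated secondary antibodies and detected by ECL.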
On the technique in general: A western blot detects proteins with antibodies after separation by electrophoresis.

Another assay concerns MV-4-11. Put plainly: Cell proliferation assay. It is filed as cell-based. To be noted: read-out: IC50 MV-4-11; acute myeloid leukemia; mean ± SD (n ≥ 2). Summed up:
as §1

Another assay has as its system MDA-MB-231. Put plainly: Cell proliferation assay. It is filed as cell-based, human. Summed up:
as §1

For the next assay, the system named is K562/ADR. The experiment in a line: Cell proliferation assay, multidrug-resistant K562/ADR. It is filed as cell-based. To be noted: for RF (resistance factor): K562/ADR versus K562; for IC50: read-out: IC50 K562/ADR. The essentials:
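K562/ADR cells were derived from parental K562 by stepwise increases in ADR concentration. Proliferation was measured by the SRB (adherent) or MTT (suspension) method: 4000−6000 cells/well seeded overnight at 37 °C, 5% CO2, graded test compound in triplicate wells. IC50 was obtained by nonlinear regression. The resistance factor compares K562/ADR with parental K562. Results are means ± SD (n ≥ 2).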

The subject of the next assay is K562. Put plainly: Cell proliferation assay. It is filed as cell-based. The essentials: as §1
The test system of a further assay is NUGC-3. The experiment in a line: Cell proliferation assay. It is filed as cell-based. The note with it: read-out: IC50 NUGC-3; gastric carcinoma; mean ± SD (n ≥ 2). The essentials: as §1
The next assay has as its system NCI-H460. The experiment in a line: Cell proliferation assay. To be noted: read-out: IC50 NCI-H460; lung carcinoma; mean ± SD (n ≥ 2). It is filed as cell-based. Summed up: as §1
Another assay deals with PC-3. The experiment in a line: Cell proliferation assay. It is filed as cell-based, human. The essentials:
as §1

Another assay concerns H1975. The experiment in a line: Cell proliferation assay. It is filed as cell-based. To be noted: read-out: IC50 H1975; lung carcinoma; mean ± SD (n ≥ 2). Summed up: as §1
Another assay deals with KATO III. The experiment in a line: Cell proliferation assay. It is filed as cell-based. To be noted: read-out: IC50 KATO III; gastric carcinoma; mean ± SD (n ≥ 2). Summed up:
as §1

The next assay relates to PC-3 cells. The experiment in a line: Cell cycle analysis by flow cytometry. It is filed as cell-based, human. To be noted: PC-3, 24 h treatment. The essentials:
(§2)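 Cells were seeded in 12-well plates overnight, then exposed to test compound for 24 h. Cells were trypsinized, washed in cold PBS and fixed overnight in 70% ethanol at −20 °C. After two PBS washes they were stained 30 min at 37 °C with 50 μg/mL propidium iodide plus 20 μg/mL RNase A. About 10,000 cells were acquired by flow cytometry. Results are means ± SD; two-tailed unpaired t test.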
(Flow cytometry measures light scatter and fluorescence of single cells or particles in a stream.)

Assay [1] concerns cyclin A2, cyclin B1, and cyclin D1. The experiment in a line: Western blot of cell cycle-related proteins. It is filed as cell-based, human. To be noted: MDA-MB-231 and PC-3 cells, 24 h, dose-dependent. Summed up:
(§3)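 MDA-MB-231 and PC-3 cells were seeded in 12-well plates overnight, then exposed to a concentration gradient of test compound. Cells were lysed in SDS sample buffer, and equal protein amounts were run on SDS-PAGE and transferred to PVDF. Membranes were probed with primary antibodies, then HRP-conjugated secondary antibodies, and detected by ECL chemiluminescence.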

The next assay has as its system MDA-MB-231 cells. The experiment in a line: Cell cycle analysis by flow cytometry. To be noted: MDA-MB-231, 24 h treatment. It is filed as cell-based, human. Summed up: as §2
A further assay has as its system A-431. The experiment in a line: Cell proliferation assay. It is filed as cell-based. The note with it: read-out: IC50 A-431; squamous cell carcinoma; mean ± SD (n ≥ 2). Summed up: as §1
Assay [2] concerns P-AKT, P-STAT3, P-STAT5, P-P38. The experiment in a line: Western blot of JAK/STAT5, PI3K/AKT and p38 MAPK pathways. It is filed as cell-based, human. To be noted: MDA-MB-231 and PC-3 cells, 24 h, concentration-dependent. The essentials: as §3
For another assay, the system named is DOHH2. Put plainly: Cell proliferation assay. It is filed as cell-based. To be noted: read-out: IC50 DOHH2; diffuse large B cell lymphoma; mean ± SD (n ≥ 2). Summed up:
as §1

The mark [3] stands for this setting: read-out: IC50 MDA-MB-231, breast carcinoma, mean ± SD (n ≥ 2).
Setting [4] is: read-out: IC50 K562, chronic myeloid leukemia, mean ± SD (n ≥ 2).
Where [5] appears, read: read-out: IC50 PC-3, prostate carcinoma, mean ± SD (n ≥ 2).
[6] abbreviates: Homo sapiens, K562, read-out: IC50 K562.
[7] abbreviates: Homo sapiens, MDA-MB-231, read-out: IC50 MDA-MB-231.
[8] abbreviates: Homo sapiens, PC-3, read-out: IC50 PC-3.

Read-outs that look alike come from different tables or passages of the source.

Data on 17 molecules can be found in publication PMC12079591 (ACS Omega, 2025).

In the case of “3-(1,2-Dicarba-closo-dodecarboranyl)-4-oxo-4H-chromen-7-yl Sulfurofluoridate [Compound 1m]”, the IC50 in the assay on HCT116 came out at 2.86 ± 0.23 µM; in the assay with SUDHL-4 it was 4.29 ± 0.54 µM; in the assay on HPAF-II, 2.67 ± 0.55 µM; in the assay on MV-4-11, 5.45 ± 0.26 µM; in the assay with MDA-MB-231 (setting [3]) it was 5.46 ± 0.61 µM; in the assay with K562/ADR (multidrug-resistant subline, mean ± SD (n ≥ 2)) it was 3.04 ± 0.0347 µM. Besides, the IC50 stood at 4.52 ± 0.8 µM with K562 (setting [4]); 4.52 ± 0.806 µM with K562 (read-out: IC50 K562, parental cell line, mean ± SD (n ≥ 2)); 2.54 ± 0.37 µM with NUGC-3; 3.19 ± 0.18 µM in the assay on NCI-H460; 4.99 ± 2.76 µM in the assay with PC-3 (setting [5]); 5.63 ± 0.3 µM in the assay with H1975. Also, the IC50 with KATO III turned out to be 3.55 ± 0.15 µM; with A-431, 4.86 ± 0.21 µM; in the assay with DOHH2 it was 1.93 ± 0.12 µM. Besides, in the assay on MDR1, the “expression of MDR1” value is “significantly inhibited”. The “RF (resistance factor)” value with K562/ADR amounted to 0.67. The “effect on cell cycle distribution” value with PC-3 cells and with MDA-MB-231 cells was “caused G0/G1 cell cycle arrest” throughout. Also, the “expression of cyclin A2, cyclin B1, and cyclin D1” value in [1] is recorded as “downregulated”. Also, the P-P38 expression result in assay [2] was “upregulating”. For the same molecule, the “expression of P-AKT, P-STAT3, and P-STAT5” value in assay [2] is on record as “reduced”.

Turning to “3-(1,2-Dicarba-closo-dodecarboranyl)-4H-chromen-4-one [Compound 1a]”, the values for the IC50 with MDA-MB-231 (setting [3]) and with PC-3 (setting [5]) were 75.2 ± 20.8 µM and 66.6 ± 8.79 µM, respectively.

As to “3-(1,2-Dicarba-closo-dodecarboranyl)-5,7-dihydroxy-4H-chromen-4-one [Compound 1g]”, the IC50 with HCT116 is 4.21 ± 0.11 µM; with SUDHL-4, 6.16 ± 0.34 µM; with HPAF-II, 4.14 ± 0.93 µM; in the assay with MV-4-11 it was 5.65 ± 0.02 µM; in the assay on MDA-MB-231 (setting [3]), 5.34 ± 1.03 µM; in the assay on K562 (setting [4]), 7 ± 0.27 µM. The IC50 is 4.79 ± 0.44 µM in the assay on NUGC-3; 5.93 ± 2.15 µM with NCI-H460; 5.14 ± 2.93 µM in the assay with PC-3 (setting [5]); 5.13 ± 1.08 µM in the assay on H1975; 5.02 ± 0.38 µM in the assay with KATO III; 4.84 ± 1.07 µM in the assay with A-431. Moreover, the IC50 in the assay on DOHH2 amounted to 5.23 ± 0.62 µM.

Regarding “3-(1,2-Dicarba-closo-dodecarboranyl)-5,7-dimethoxy-4H-chromen-4-one [Compound 1e]”, the IC50 in the assay with MDA-MB-231 (setting [3]) worked out at 55.8 ± 6.71 µM; with PC-3 (setting [5]), 53.1 ± 0.73 µM.

Take “3-(1,2-Dicarba-closo-dodecarboranyl)-5-hydroxy-7-methoxy-4H-chromen-4-one [Compound 1f]”: the IC50 in the assay on MDA-MB-231 (setting [3]) and in the assay on PC-3 (setting [5]) was more than 100 µM in each case.

Regarding “3-(1,2-Dicarba-closo-dodecarboranyl)-7-methoxy-2H-chromene [Compound 1j]”, the IC50 worked out at 16 ± 0.16 µM with MDA-MB-231 (setting [3]) and 10.9 ± 3.31 µM with PC-3 (setting [5]).

Consider “3-(1,2-Dicarba-closo-dodecarboranyl)-7-methoxy-4H-chromen-4-one [Compound 1b]”, for which the IC50 in the assay with MDA-MB-231 (setting [3]) worked out at 47.5 ± 7.39 µM; with PC-3 (setting [5]), 54.7 ± 6.26 µM.

As to “3-(1,2-Dicarba-closo-dodecarboranyl)-7-methoxychroman-4-ol [Compound 1h]”, the values for the IC50 with MDA-MB-231 (setting [3]) and in the assay on PC-3 (setting [5]) were 14.6 ± 1.58 µM and 13.5 ± 1.02 µM, respectively.

“3-(1,2-Dicarba-closo-dodecarboranyl)-7-methoxychroman-4-one [Compound 1i]”: the IC50 in the assay on MDA-MB-231 (setting [3]) amounted to 25.4 ± 7.3 µM; with PC-3 (setting [5]), 38 ± 2.79 µM.

As to “3-(1,2-Dicarba-closo-dodecarboranyl)-7-methoxychromane [Compound 1k]”, the IC50 in the assay on MDA-MB-231 (setting [3]) is 35.3 ± 4.78 µM; in the assay on PC-3 (setting [5]), 35.5 ± 0.98 µM.

Take “3-(1,2-Dicarba-closo-dodecarboranyl)chromane-4,7-diol [Compound 1l]”: the results for the IC50 with MDA-MB-231 (setting [3]) and in the assay with PC-3 (setting [5]) were 17.9 ± 6.09 µM and 16.6 ± 1.89 µM, respectively.

On to “7-(Benzyloxy)-3-(1,2-dicarba-closo-dodecarboranyl)-4H-chromen-4-one [Compound 1c]”, for which the results for the IC50 with MDA-MB-231 (setting [3]) and in the assay with PC-3 (setting [5]) were 65.3 ± 5.39 µM and 72.4 ± 1.06 µM, respectively.

Regarding `COc1cccc2c1C(=O)c1c(O)c3c(c(O)c1C2=O)C[C@@](O)(C(=O)CO)C[C@@H]3O[C@H]1C[C@H](N)[C@H](O)[C@H](C)O1` [adriamycin], the IC50 is 2.84 ± 1.06 µM in the assay with K562/ADR (Homo sapiens, K562/Adr) and 0.0267 ± 0.00082 µM with K562 (setting [6]). The “RF (resistance factor)” value with K562/ADR turned out to be 106.35.

As for `COc1ccc(-c2coc3cc(O)ccc3c2=O)cc1` [formononetin, reference compound], the IC50 in the assay with MDA-MB-231 (setting [7]) and in the assay on PC-3 (setting [8]) was more than 100 µM in each case.

For the molecule `O=c1c(-c2ccc(O)cc2)coc2cc(O)cc(O)c12` [genistein, reference compound], the IC50 is 36.9 ± 2.81 µM with MDA-MB-231 (setting [7]) and 29.5 ± 8.74 µM in the assay on PC-3 (setting [8]).

On to `CC(=O)O[C@H]1C(=O)[C@@]2(C)[C@H]([C@H](OC(=O)c3ccccc3)[C@]3(O)C[C@H](OC(=O)[C@H](O)[C@@H](NC(=O)c4ccccc4)c4ccccc4)C(C)=C1C3(C)C)[C@]1(OC(C)=O)CO[C@@H]1C[C@@H]2O` [paclitaxel], for which the IC50 was more than 10 µM in the assay with K562/ADR (Homo sapiens, K562/Adr) and 0.00157 ± 0.0015 µM in the assay with K562 (setting [6]). For the same molecule, the “RF (resistance factor)” value is given as more than 6000 in the assay on K562/ADR and “over 6000” in the assay on K562/ADR (listed as PTX).

`CCC1=C[C@@H]2CN(C1)Cc1c([nH]c3ccccc13)[C@@](C(=O)OC)(c1cc3c(cc1OC)N(C)[C@H]1[C@@](O)(C(=O)OC)[C@H](OC(C)=O)[C@]4(CC)C=CCN5CC[C@]31[C@@H]54)C2` [vinorelbine]: the IC50 stood at 0.326 ± 0.0425 µM in the assay with K562/ADR (Homo sapiens, K562/Adr) and 0.00157 ± 0.00112 µM in the assay with K562 (setting [6]). Further, the “RF (resistance factor)” value with K562/ADR is 230.86.
